SMILES strings stand for the structures.

Broadly, the MIC50 is an inhibitory concentration at the 50% level, which refers to growth in some studies and to a panel of isolates in others.

For assay [1], the system named is Mycobacterium tuberculosis. The experiment in a line: Antimycobacterial activity against Mycobacterium bovis BCG assessed as inhibition of microbial growth at 0.5 to 100 ug/ml incubated for 6 days by MABA method. The class given is functional, variant bovis BCG. An outline of the steps:
(§1)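 Microplate alamar blue assay in 7H9GC medium. Compounds dissolved in DMSO at 10 mg/mL (stock), diluted to 100, 50, 25, 10, 5, 1 and 0.5 ug/mL, each in triplicate. Frozen inoculum added at final 2.5 x 10^5 CFU/mL. Bacteria-alone and medium-alone control wells. Read by colour change and fluorescence. % inhibition = (test − M bkg)/(B − M bkg) x 100, mean of two experiments. MIC50 = lowest concentration giving ≥50% inhibition.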
On the technique in general: Alamar Blue is a resazurin reagent that responds to reducing activity.

The test system of assay [2] is Mycobacterium tuberculosis. The experiment in a line: Antimycobacterial activity against Mycobacterium bovis BCG assessed as inhibition of microbial growth at 1 ug/ml incubated for 6 days by MABA method. The class given is functional. Conditions: variant bovis BCG, 144 h, read-out: GI. An outline of the steps:
as §1

Assay [3] has as its system Mycobacterium tuberculosis. The experiment in a line: Antimycobacterial activity against Mycobacterium bovis BCG assessed as inhibition of microbial growth at 100 ug/ml incubated for 6 days by MABA method. Particulars: variant bovis BCG, 144 h, read-out: GI. Type of assay: functional. Put shortly: as §1
Assay [4] concerns Mycobacterium tuberculosis. The experiment in a line: Antimycobacterial activity against Mycobacterium bovis BCG assessed as inhibition of microbial growth incubated for 6 days by MABA method. The class given is functional. Particulars: variant bovis BCG, 144 h. Put shortly: as §1
The test system of assay [5] is Mycobacterium tuberculosis. The experiment in a line: Antimycobacterial activity against Mycobacterium bovis BCG assessed as inhibition of microbial growth at 50 ug/ml incubated for 6 days by MABA method. The class given is functional. Conditions: variant bovis BCG, 144 h, read-out: GI. Put shortly: as §1
The subject of assay [6] is Mycobacterium tuberculosis. The experiment in a line: Antimycobacterial activity against Mycobacterium bovis BCG assessed as inhibition of microbial growth at 10 ug/ml incubated for 6 days by MABA method. Type of assay: functional. Particulars: variant bovis BCG, 144 h, read-out: GI. Put shortly:
as §1

Assay [7] has as its system Mycobacterium tuberculosis. The experiment in a line: Antimycobacterial activity against Mycobacterium bovis BCG assessed as inhibition of microbial growth at 5 ug/ml incubated for 6 days by MABA method. The class given is functional. Conditions: variant bovis BCG, 144 h, read-out: GI. Put shortly: as §1
In assay [8] the test system is Mycobacterium tuberculosis. The experiment in a line: Antimycobacterial activity against Mycobacterium bovis BCG assessed as inhibition of microbial growth at 0.5 ug/ml incubated for 6 days by MABA method. Type of assay: functional. Particulars: variant bovis BCG, 144 h, read-out: GI. Put shortly: as §1

Regarding `CCc1cn([C@H]2O[C@@H](CO)[C@H](O)[C@H]2F)c(=O)[nH]c1=O` (single isomer, unassigned), the “growth inhibition (GI)” value in assay [1] was determined as 0%.

Turning to `Cc1cn([C@@H]2O[C@H](CO)[C@@H](Br)[C@@H]2O)c(=O)[nH]c1=O`, the inhibition of growth at 1 µg/mL in assay [2] came to 40%.

In the case of `CCc1cn([C@@H]2O[C@H](CO)[C@@H](O)[C@@H]2F)c(=O)nc1N`, in assay [3], the inhibition of growth at 100 µg/mL was determined as 50%.

In the case of `CCc1cn([C@@H]2O[C@H](CO)[C@@H](Br)[C@@H]2F)c(=O)[nH]c1=O`, in assay [4], the MIC50 was 5 µg/mL. Besides, the inhibition of growth at 50 µg/mL in assay [5] was determined as 70%. Also, the inhibition of growth at 10 µg/mL in assay [6] is 60%. Also, in assay [7], the inhibition of growth at 5 µg/mL is 50%. Further, the inhibition of growth at 100 µg/mL in assay [3] amounted to 80%.

Take `O=c1[nH]c(=S)c(CO)cn1[C@@H]1O[C@H](CO)[C@@H](O)[C@@H]1O`: in assay [4], the MIC50 worked out at 0.5 µg/mL. Moreover, the inhibition of growth at 0.5 µg/mL in assay [8] came to 50%. The inhibition of growth at 50 µg/mL in assay [5] was determined as 100%. In assay [6], the inhibition of growth at 10 µg/mL worked out at 90%. For the same molecule, in assay [7], the inhibition of growth at 5 µg/mL turned out to be 75%. Also, the inhibition of growth at 100 µg/mL in assay [3] came out at 100%.

For `O=c1[nH]c(=O)n([C@@H]2O[C@H](CO)[C@@H](O)[C@@H]2O)cc1CO`, the “growth inhibition (GI)” value in assay [1] is 0%.

Take `CCc1cn([C@@H]2O[C@H](COC(C)=O)[C@@H](OC(C)=O)[C@@H]2F)c(=O)[nH]c1=O`: the inhibition of growth at 50 µg/mL in assay [5] came to 55%. In assay [3], the inhibition of growth at 100 µg/mL was determined as 75%.

For `CCc1cn2c(nc1=O)O[C@@H]1[C@H](F)[C@H]2O[C@@H]1CO`, the inhibition of growth at 50 µg/mL in assay [5] amounted to 25%. In assay [3], the inhibition of growth at 100 µg/mL was determined as 25%.

With `CCc1cn([C@@H]2O[C@H](CO)[C@@H](N=[N+]=[N-])[C@@H]2F)c(=O)[nH]c1=O`, the “growth inhibition (GI)” value in assay [1] is 0%.

For the molecule `CCc1cn([C@@H]2O[C@H](CO)C[C@@H]2F)c(=O)[nH]c1=O`, the inhibition of growth at 100 µg/mL in assay [3] turned out to be 25%.

Regarding `COCc1cn([C@@H]2O[C@H](CO)[C@@H](O)[C@@H]2O)c(=O)nc1N`, the inhibition of growth at 50 µg/mL in assay [5] stood at 60%. The inhibition of growth at 10 µg/mL in assay [6] came out at 50%. Moreover, the inhibition of growth at 100 µg/mL in assay [3] worked out at 80%.

As to `CO[C@H]1/C=C/O[C@@]2(C)Oc3c(C)c(O)c4c(O)c(c(/C=N/N5CCN(C)CC5)c(O)c4c3C2=O)NC(=O)/C(C)=C\C=C\[C@H](C)[C@H](O)[C@@H](C)[C@@H](O)[C@@H](C)[C@H](OC(C)=O)[C@@H]1C` [RIFAMPIN], in assay [8], the inhibition of growth at 0.5 µg/mL is 100%.

Take `CCc1cn([C@@H]2O[C@H](CO)[C@@H](O)[C@@H]2F)c(=O)[nH]c1=S`: in assay [5], the inhibition of growth at 50 µg/mL was 55%. The inhibition of growth at 100 µg/mL in assay [3] stood at 65%.
